In ChEMBL document CHEMBL1138494, “Human glucagon receptor antagonists with thiazole cores. A novel series with superior pharmacokinetic properties” (J Med Chem, 2009):
Activity calls are given as the source filed them. No cut-off for these calls is given here.

Columns and labels:
[1] = Tmax in fasted Sprague-Dawley rat at 1.58 mg/kg, iv and 3.16 mg/kg, po; type: ADME, organism-based; details: in vivo
In short: (§1)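 Plasma concentration–time profiles were recorded after separate intravenous and peroral dosing at the per-compound doses listed. T_max is reported in min alongside C_max (ng/mL), intravenous half-life and clearance ((mL/min)/kg).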

[2] = Clearance in fasted Sprague-Dawley rat at 1.58 mg/kg, iv and 3.16 mg/kg, po; type: ADME, organism-based; details: in vivo
In short: (§2)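 Rats were dosed intravenously and perorally in separate arms, and plasma concentration-time profiles were obtained. Half-life was taken from the iv arm. Clearance, oral bioavailability, Cmax and Tmax were derived from the profiles.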

[3] = Oral bioavailability in fasted Sprague-Dawley rat at 3.16 mg/kg by HTLC-MS/MS analysis; type: ADME, organism-based; details: in vivo
In short: (§3)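 Separate intravenous and peroral dosing arms per compound, with plasma concentration followed against time. Oral bioavailability (F_po) is reported per compound together with the intravenous half-life and clearance. The dose used for each arm is listed per compound.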

[4] = molecular target: T1, Gastric inhibitory polypeptide receptor (Homo sapiens, UniProt P48546); experiment: Displacement of [125I]porcine GIP from human recombinant GIPR receptor expressed in BHK cells by scintillation proximity assay; type: cell-based
T1 sequence (P48546 whole entry): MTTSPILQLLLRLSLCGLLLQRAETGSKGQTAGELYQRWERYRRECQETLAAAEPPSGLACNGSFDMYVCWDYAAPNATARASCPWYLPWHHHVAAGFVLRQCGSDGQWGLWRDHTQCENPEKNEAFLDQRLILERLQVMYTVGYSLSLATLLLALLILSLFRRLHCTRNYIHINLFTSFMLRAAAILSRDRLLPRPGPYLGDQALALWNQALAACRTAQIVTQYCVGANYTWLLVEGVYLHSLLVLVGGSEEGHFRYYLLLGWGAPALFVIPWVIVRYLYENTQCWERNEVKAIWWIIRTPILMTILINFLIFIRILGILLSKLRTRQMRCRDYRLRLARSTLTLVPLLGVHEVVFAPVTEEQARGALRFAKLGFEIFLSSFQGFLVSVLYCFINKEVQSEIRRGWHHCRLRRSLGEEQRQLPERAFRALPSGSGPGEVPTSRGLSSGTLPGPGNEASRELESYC

Glucagon receptor [5] = molecular target: T2, Glucagon receptor (Homo sapiens, UniProt P47871); experiment: Displacement of [125I]porcine glucagon from human recombinant glucagon receptor expressed in BHK cells by scintillation proximity assay; type: cell-based
[6] = Cmax in fasted Sprague-Dawley rat at 1.58 mg/kg, iv and 3.16 mg/kg, po; type: ADME, organism-based; details: in vivo; in short: as §2
[7] = Half life in fasted Sprague-Dawley rat plasma at 1.58 mg/kg, iv by HTLC-MS/MS analysis; type: ADME, organism-based; set-up: dose 1.58 mg/kg, route intravenous; in short: as §2
Homo sapiens [8] = species: Homo sapiens; experiment: Selectivity for human recombinant glucagon receptor over human GLP1R
Glucagon receptor [9] = molecular target: T2, Glucagon receptor; experiment: Binding affinity to human recombinant glucagon receptor expressed in BHK cells by membrane filter assay; type: cell-based
[10] = molecular target: T1, Gastric inhibitory polypeptide receptor; experiment: Binding affinity to human recombinant GIPR expressed in BHK cells by membrane filter assay; type: cell-based
Homo sapiens [11] = species: Homo sapiens; experiment: Selectivity ratio of IC50 for human recombinant glucagon receptor to IC50 for human recombinant GIPR
In short: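 Competition binding of compounds to recombinant human glucagon and GIP receptors on BHK cell membranes, run in parallel as a scintillation proximity assay and, for selected compounds, as a membrane filtration assay.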

[12] = Oral bioavailability in fasted Sprague-Dawley rat at 3.04 mg/kg by HTLC-MS/MS analysis; type: ADME, organism-based; details: in vivo; in short: as §3
[13] = Half life in monkey at 0.3 to 3 mg/kg, iv; type: ADME, organism-based, Macaca mulatta; set-up: dose 0.3-3 mg/kg, route intravenous; details: rhesus monkey, in vivo
In short: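 In the anesthetized glucagon-challenged monkey study, compound was given intravenously. Blood samples were assayed for compound, and plasma concentration-time profiles yielded the half-life.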

[14] = Tmax in fasted Beagle dog at 0.25 mg/kg, iv and 0.5 mg/kg, po; type: ADME, organism-based, Canis lupus familiaris; details: in vivo; in short: as §1
Hepatocyte [15] = experiment: Inhibition of glucagon-stimulated glucose production in human primary hepatocytes preincubated for 10 mins before glucagon addition by NADH-linked hexokinase assay; type: functional, cell-based
In short: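 Cultured primary human hepatocytes were preincubated with compound for 10 min, then glycogenolysis was induced with 5 nM glucagon for 60 min. Glucose in the medium was measured against basal glycogenolysis. Albumin was present in the assay medium. IC50 was calculated from four experiments, mean ± SEM.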

Rhesus monkey = experiment: Antihyperglycemic activity against glucagon-stimulated glycaemia in iv dosed hyperglucagonaemia/hyperglycaemia monkey model assessed as decrease in plasma glucose level preincubated for 5 mins before glucagon challenge measured after 30 mins; type: functional, organism-based; details: Macaca mulatta
In short: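 Anesthetized monkeys challenged with exogenous glucagon received compound intravenously. Plasma glucose was followed over time to gauge blockade of glucagon-stimulated glycaemia.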

[16] = Binding affinity to glucagon receptor in pig liver membrane by membrane filter assay; type: cell membranes, Sus scrofa
[17] = Clearance in fasted Sprague-Dawley rat at 1.62 mg/kg, iv and 3.04 mg/kg, po by HTLC-MS/MS analysis; type: ADME, organism-based; details: in vivo; in short: as §2
Hepatocyte [18] = experiment: Inhibition of glucagon-stimulated glucose production in rat primary hepatocytes; type: functional, cell-based
[19] = Half life in fasted Beagle dog at 0.25 mg/kg, iv; type: ADME, organism-based, Canis lupus familiaris; set-up: dose 0.25 mg/kg, route intravenous; details: in vivo
In short: (§4)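 Dogs were dosed at 0.25 mg/kg iv and 0.5 mg/kg po, and plasma concentration was followed over time. Half-life came from the iv arm; clearance, Cmax and Tmax were also derived.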

Glucagon receptor [20] = molecular target: Glucagon receptor (Mus musculus, UniProt Q61606); experiment: Binding affinity to glucagon receptor in mouse liver membrane by membrane filter assay; type: cell membranes
[21] = Tmax in fasted Sprague-Dawley rat at 1.62 mg/kg, iv and 3.04 mg/kg, po; type: ADME, organism-based; details: in vivo; in short: as §1
[22] = Binding affinity to glucagon receptor in dog liver membrane by membrane filter assay; type: cell membranes, Canis lupus familiaris
[23] = Binding affinity to glucagon receptor in monkey liver membrane by membrane filter assay; type: cell membranes, Macaca mulatta
[24] = Half life in fasted Sprague-Dawley rat plasma at 1.62 mg/kg, iv by HTLC-MS/MS analysis; type: ADME, organism-based; set-up: dose 1.62 mg/kg, route intravenous; in short: as §2
[25] = Cmax in fasted Beagle dog at 0.25 mg/kg, iv and 0.5 mg/kg, po; type: ADME, organism-based, Canis lupus familiaris; details: in vivo; in short: as §4
Glucagon receptor [26] = molecular target: Glucagon receptor (Rattus norvegicus, UniProt P30082); experiment: Binding affinity to glucagon receptor in rat liver membrane by membrane filter assay; type: cell membranes
[27] = Binding affinity to glucagon receptor in rabbit liver membrane by membrane filter assay; type: cell membranes, Oryctolagus cuniculus
[28] = Oral bioavailability in fasted Beagle dog at 0.5 mg/kg; type: ADME, organism-based, Canis lupus familiaris; details: in vivo; in short: as §3
[29] = Clearance in fasted Beagle dog at 0.25 mg/kg, iv and 0.5 mg/kg, po; type: ADME, organism-based, Canis lupus familiaris; details: in vivo; in short: as §4
[30] = Cmax in fasted Sprague-Dawley rat at 1.62 mg/kg, iv and 3.04 mg/kg, po; type: ADME, organism-based; details: in vivo; in short: as §2
[31] = Tmax in fasted Sprague-Dawley rat at 1.60 mg/kg, iv and 3.25 mg/kg, po by HTLC-MS/MS analysis; type: ADME, organism-based; details: in vivo; in short: as §1
[32] = Half life in fasted Sprague-Dawley rat plasma at 1.60 mg/kg, iv by HTLC-MS/MS analysis; type: ADME, organism-based; set-up: dose 1.6 mg/kg, route intravenous; details: 1.6 mg/kg; in short: as §2
[33] = Clearance in fasted Sprague-Dawley rat at 1.60 mg/kg, iv and 3.25 mg/kg, po by HTLC-MS/MS analysis; type: ADME, organism-based; details: in vivo, 1.6 mg/kg; in short: as §2
[34] = Cmax in fasted Sprague-Dawley rat at 1.60 mg/kg, iv and 3.25 mg/kg, po by HTLC-MS/MS analysis; type: ADME, organism-based; details: in vivo; in short: as §2
[35] = Oral bioavailability in fasted Sprague-Dawley rat at 3.25 mg/kg by HTLC-MS/MS analysis; type: ADME, organism-based; details: in vivo; in short: as §3

T2 sequence (P47871 whole entry): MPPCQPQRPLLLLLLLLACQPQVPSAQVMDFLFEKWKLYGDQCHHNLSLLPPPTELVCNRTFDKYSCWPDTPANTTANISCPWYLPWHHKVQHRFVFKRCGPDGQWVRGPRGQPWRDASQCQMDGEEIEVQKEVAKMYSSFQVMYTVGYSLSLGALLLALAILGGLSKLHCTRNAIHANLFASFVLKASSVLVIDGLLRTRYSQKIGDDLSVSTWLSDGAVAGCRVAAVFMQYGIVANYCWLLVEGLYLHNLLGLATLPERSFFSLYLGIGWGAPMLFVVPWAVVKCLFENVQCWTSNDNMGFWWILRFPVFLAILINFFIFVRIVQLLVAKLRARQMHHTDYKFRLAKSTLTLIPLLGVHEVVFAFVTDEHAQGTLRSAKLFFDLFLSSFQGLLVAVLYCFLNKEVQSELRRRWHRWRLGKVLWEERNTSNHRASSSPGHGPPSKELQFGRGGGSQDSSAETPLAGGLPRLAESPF
Chain of Glucagon receptor (Mus musculus, UniProt Q61606) (Q61606 whole entry): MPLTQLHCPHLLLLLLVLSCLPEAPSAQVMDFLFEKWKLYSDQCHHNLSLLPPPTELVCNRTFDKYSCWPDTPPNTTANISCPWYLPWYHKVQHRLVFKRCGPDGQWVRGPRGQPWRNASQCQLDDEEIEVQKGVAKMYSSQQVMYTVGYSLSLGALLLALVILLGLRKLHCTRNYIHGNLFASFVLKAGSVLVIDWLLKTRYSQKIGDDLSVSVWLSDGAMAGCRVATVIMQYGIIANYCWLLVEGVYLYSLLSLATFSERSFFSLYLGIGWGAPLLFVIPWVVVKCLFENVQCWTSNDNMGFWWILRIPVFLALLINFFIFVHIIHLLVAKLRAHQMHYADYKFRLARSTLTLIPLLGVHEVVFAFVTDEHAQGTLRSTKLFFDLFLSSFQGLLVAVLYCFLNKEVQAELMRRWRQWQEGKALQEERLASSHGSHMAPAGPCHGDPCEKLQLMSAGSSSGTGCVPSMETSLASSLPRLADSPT
Chain of Glucagon receptor (Rattus norvegicus, UniProt P30082) (P30082 whole entry): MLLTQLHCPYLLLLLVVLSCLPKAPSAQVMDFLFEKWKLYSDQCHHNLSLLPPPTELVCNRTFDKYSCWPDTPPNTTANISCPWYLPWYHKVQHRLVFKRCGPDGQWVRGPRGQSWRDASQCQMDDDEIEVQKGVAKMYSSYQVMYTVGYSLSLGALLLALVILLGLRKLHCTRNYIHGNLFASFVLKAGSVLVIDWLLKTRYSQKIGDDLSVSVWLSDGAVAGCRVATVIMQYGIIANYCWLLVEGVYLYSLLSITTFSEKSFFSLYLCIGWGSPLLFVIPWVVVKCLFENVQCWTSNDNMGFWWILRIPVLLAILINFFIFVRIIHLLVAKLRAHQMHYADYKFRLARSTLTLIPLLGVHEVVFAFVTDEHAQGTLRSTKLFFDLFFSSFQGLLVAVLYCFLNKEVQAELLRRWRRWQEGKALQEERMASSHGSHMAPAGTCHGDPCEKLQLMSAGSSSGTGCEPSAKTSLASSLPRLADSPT

SMILES	IC50 [4] [nM]	IC50 (Glucagon receptor [5]) [nM]	fold change (FC) (Homo sapiens [8])	IC50 (Glucagon receptor [9]) [nM]	IC50 [10] [nM]	fold change (FC) (Homo sapiens [11])	Tmax [14] [h]	IC50 (Hepatocyte [15]) [nM]	IC50 [16] [nM]	inhibition (Hepatocyte [18])	half-life [19] [h]	IC50 (Glucagon receptor [20]) [nM]	IC50 [22] [nM]	IC50 [23] [nM]	Cmax [25] [ng/mL]	IC50 (Glucagon receptor [26]) [nM]	IC50 [27] [nM]	bioavailability [28] [%]	clearance [29] [mL/min/kg]	further results
O=C(O)CCNC(=O)c1ccc(CC(c2ccc(Cl)cc2)c2nc(-c3ccc(C(F)(F)F)cc3)cs2)cc1 (stereo unspecified)	381	96	> 50	38	211	5	–	–	–	–	–	–	–	–	–	–	–	–	–	Tmax [1]: 0.5 h; clearance [2]: 28 mL/min/kg; bioavailability [3]: 52%; Cmax [6]: 117 ng/mL; half-life [7]: 0.4 h
O=C(O)CCNC(=O)c1ccc(CN(c2ccc(C(F)(F)F)cc2)c2nc(-c3ccc(Cl)cc3)cs2)cc1	990	92	> 50	93	1100	5	1.5	6700	7000	inactive	1.73	648	155	114	1250	2700	1600	141	2.23	bioavailability [12]: 58%; half-life [13]: 5.23 h; Activity (Rhesus monkey): Dose-dependent effect; clearance [17]: 1 mL/min/kg; Tmax [21]: 1.42 h; half-life [24]: 3.8 h; Cmax [30]: 2100 ng/mL
O=C(O)CCNC(=O)c1ccc(CN(c2ccc(Cl)cc2)c2nc(-c3ccc(C(F)(F)F)cc3)cs2)cc1	649	76	> 50	53	410	5	1.75	2700	4000	inactive	1.33	372	68	51	120	1400	943	16	4.66	Tmax [31]: 1.5 h; half-life [32]: 2.25 h; clearance [33]: 5 mL/min/kg; Cmax [34]: 216 ng/mL; bioavailability [35]: 13%
